Experimental data reported in paper PMC6339461 (Bioorganic & medicinal chemistry letters, 2018).
“Also recorded” adds a separate entry of the source.

Key:
[1] = solubility in DMSO and buffer; format: physicochemical; settings: in both DMSO and buffer; compared with hit 7a
[2] = parallel artificial membrane permeability assay; format: in vitro ADME; settings: for permeability, result in words: PAMPA
[3] = system: HepG2; test: cytotoxicity in HepG2 cells; format: cell-based; settings: concentrations up to 100 μM
[4] = system: HeLa; test: cytotoxicity in HeLa cells; format: cell-based; settings: concentrations up to 100 μM
[5] = target: T1, TDP2 (Danio rerio, UniProt Q5XJA0); test: fluorescence-based biochemical assay measuring the catalytic activity of TDP2
T1 sequence (Q5XJA0 121-369): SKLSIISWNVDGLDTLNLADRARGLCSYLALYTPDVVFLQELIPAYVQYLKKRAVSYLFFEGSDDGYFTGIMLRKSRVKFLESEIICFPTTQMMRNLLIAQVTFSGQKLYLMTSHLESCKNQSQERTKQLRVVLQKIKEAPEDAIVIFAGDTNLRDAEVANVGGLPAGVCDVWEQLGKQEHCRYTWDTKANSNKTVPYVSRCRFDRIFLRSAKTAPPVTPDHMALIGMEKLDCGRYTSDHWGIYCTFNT
Method in brief: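 TDP2 catalytic activity measured with a fluorescence read-out. IC50 values are the mean of three independent experiments, each run in triplicate.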

Structure (SMILES)	permeability, result in words [2]	cytotoxicity in HepG2, result in words [3]	cytotoxicity in HeLa, result in words [4]	also measured
O=C(Nc1nc2cc(-c3ccccc3)ccn2n1)c1cccc([N+](=O)[O-])c1 [Compound 17a]	–	–	–	solubility profile, result in words [1]: better solubility profile
O=C(Nc1nc2cc(-c3ccccc3)ccn2n1)c1cccc(Cl)c1 [Compound 17e]	borderline Pe value; also recorded: good cellular permeability	no cytotoxicity	no cytotoxicity	Pe value, times higher than that of 1 ([2]; relative to 1): about 10 times; permeability in PAMPA, fold higher than the hit compound ([2]; relative to hit compound): 6 fold
O=C(Nc1nc2cc(-c3ccccc3)ccn2n1)c1ccc(F)cc1Cl [Compound 17o]	–	–	–	TDP2 inhibition, result in words [5]: further reduced activity
O=C(Nc1nc2cc(-c3cccnc3)ccn2n1)c1cccc(Cl)c1 [Compound 17z]	good cellular permeability; also recorded: excellent cell permeability	no cytotoxicity	no cytotoxicity	fold increase in permeability versus 17e ([2]; relative to 17e): 7 fold
